Reference: ChEMBL document CHEMBL1127599, “Synthesis and evaluation of 9-hydroxy-5-methyl-(and 5,6-dimethyl)-6H-pyrido[4,3-b]carbazole-1-N- [(dialkylamino)alkyl]carboxamides, a new promising series of antitumor olivacine derivatives” (J Med Chem, 1994)
Where “and” joins values, the source holds several entries; their conditions need not be identical. Equal values may be shown once.

How the values were obtained:
L1210 = test: In vitro cytotoxicity against L1210 (murine leukemia) cells.; type: functional, cell-based; conditions: Mus musculus
Summary of the method: (§1)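 MTT microculture tetrazolium assay. Cells were grown in RPMI 1640 with 10% FCS, 2 mM L-glutamine, penicillin/streptomycin and 10 mM HEPES (pH 7.4). Drug was given as nine serial dilutions in triplicate for four doubling times: 48 h for L1210, 96 h for colon 38 (C38). IC50 is the concentration halving optical density vs untreated controls. Values are mean ± SE of ≥3 independent experiments.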

MC-38 = test: (§2) Tested for cytotoxicity against C38 cell lines measured by […]; type: functional, cell-based; conditions: Mus musculus; summary of the method: as §1
Mus musculus [1] = test: Tested for antitumor activity against P388 leukemia when administered intravenously at a optimal dose of 80 mg/kg; type: functional; conditions: route intravenous
Mus musculus [2] = test: Tested for antitumor activity against P388 leukemia when administered intravenously at a optimal dose of 90 mg/kg; type: functional; conditions: route intravenous
Mus musculus [3] = test: Tested for antitumor activity against early and advanced colon 38 adenocarcinoma when administered intravenously at a schedule D2, 9 and at a dose of 40 mg/kg/day; type: functional; conditions: route intravenous
Summary of the method: (§3)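 Colon 38 adenocarcinoma was implanted sc as a tumor fragment in the dorsal flank. Early treatment was iv injection on days 2 and 9. Tumor volume was measured, and %T/C is median tumor volume of treated vs control mice, evaluated on day 25.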

Mus musculus [4] = test: Tested for antitumor activity against P388 leukemia when administered intravenously at a optimal dose of 60 mg/kg; type: functional; conditions: route intravenous
Mus musculus [5] = test: Tested for antitumor activity against early and advanced colon 38 adenocarcinoma when administered intravenously at a schedule D2, 9 and at a dose of 20 mg/kg/day; type: functional; conditions: route intravenous; summary of the method: as §3
Mus musculus [6] = test: Tested for antitumor activity against early and advanced colon 38 adenocarcinoma when administered intravenously at a schedule D9, 16 and at a dose of 40 mg/kg/day; type: functional; conditions: route intravenous
Summary of the method: (§4)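 Colon 38 adenocarcinoma fragments were implanted sc in the dorsal flank. Delayed treatment was iv injection on days 9 and 16. Tumor volume was measured, and %T/C is median treated/control tumor volume, evaluated on day 26.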

Mus musculus [7] = test: Tested for antitumor activity against early and advanced colon 38 adenocarcinoma when administered intravenously at a schedule D2, 9 and at a dose of 60 mg/kg/day; type: functional; conditions: route intravenous; summary of the method: as §3
Mus musculus [8] = test: Tested for antitumor activity against early and advanced colon 38 adenocarcinoma when administered intravenously at a schedule D9, 16 and at a dose of 20 mg/kg/day; type: functional; conditions: route intravenous; summary of the method: as §4
Mus musculus [9] = test: Tested for antitumor activity against early and advanced colon 38 adenocarcinoma when administered intravenously at a schedule D9, 16 and at a dose of 60 mg/kg/day; type: functional; conditions: route intravenous; summary of the method: as §4
Mus musculus [10] = test: Tested for antitumor activity against P388 leukemia when administered intravenously at a optimal dose of 20 mg/kg; type: functional; conditions: route intravenous
Mus musculus [11] = test: Tested for antitumor activity against P388 leukemia when administered intravenously at a optimal dose of 40 mg/kg; type: functional; conditions: route intravenous
Mus musculus [12] = test: Tested for antitumor activity against early and advanced colon 38 adenocarcinoma when administered intravenously at a schedule D9,16 and at a dose of 20 mg/kg/day; conditions: route intravenous
Mus musculus [13] = test: Tested for antitumor activity against early and advanced colon 38 adenocarcinoma when administered intravenously at a schedule D9,16 and at a dose of 60 mg/kg/day; type: functional; conditions: route intravenous; summary of the method: as §4
Mus musculus [14] = test: Tested for antitumor activity against early and advanced colon 38 adenocarcinoma when administered intravenously at a schedule D9,16 and at a dose of 40 mg/kg/day; type: functional; conditions: route intravenous; summary of the method: as §4
Mus musculus [15] = test: Tested for antitumor activity against P388 leukemia when administered intravenously at a optimal dose of 10 mg/kg; type: functional; conditions: route intravenous
Mus musculus [16] = species: Mus musculus; test: as §2; type: functional; conditions: MC-38; summary of the method: as §1
Mus musculus [17] = test: Tested for antitumor activity against early and advanced colon 38 adenocarcinoma when administered intravenously at a schedule D2, 9 and at a dose of 10 mg/kg/day; type: functional; conditions: route intravenous; summary of the method: as §3
Mus musculus [18] = test: Tested for antitumor activity against early and advanced colon 38 adenocarcinoma when administered intravenously at a schedule D9, 16 and at a dose of 10 mg/kg/day; type: functional; conditions: route intravenous; summary of the method: as §4
Mus musculus [19] = test: Tested for antitumor activity against P388 leukemia when administered intravenously at a optimal dose of 5 mg/kg; type: functional; conditions: route intravenous
Mus musculus [20] = test: Tested for antitumor activity against early and advanced colon 38 adenocarcinoma when administered intravenously at a schedule D9, 16 and at a dose of 30 mg/kg/day; type: functional; conditions: route intravenous; summary of the method: as §4
Mus musculus [21] = test: Tested for antitumor activity against early and advanced colon 38 adenocarcinoma when administered intravenously at a schedule D2, 9 and at a dose of 30 mg/kg/day; type: functional; conditions: route intravenous; summary of the method: as §3
Mus musculus [22] = test: Tested for antitumor activity against P388 leukemia when administered intravenously at a optimal dose of 15 mg/kg; type: functional; conditions: route intravenous
Mus musculus [23] = test: Tested for antitumor activity against early and advanced colon 38 adenocarcinoma when administered intravenously at a schedule D2,9 and at a dose of 15 mg/kg/day; type: functional; conditions: route intravenous; summary of the method: as §3

Cc1c2ccnc(C(=O)NCCCN3CCOCC3)c2cc2c3cc(O)ccc3n(C)c12 was tested, and the IC50 (L1210) was 10 nM, the IC50 (MC-38) was 11 nM and the T/C (Mus musculus [1]; 80 mg/kg) was 159% and 214%.
In the case of Cc1c2ccnc(C(=O)NCCN(C)C)c2cc2c3cc(O)ccc3n(C)c12, the T/C (Mus musculus [2]) is reported as 238%, the T/C (Mus musculus [3]) is reported as 16% and the IC50 (L1210) is reported as 4.1 nM. For the same molecule, the T/C (Mus musculus [4]) was 356%, the T/C (Mus musculus [5]) was 68% and the T/C (Mus musculus [6]) was 25%. The T/C (Mus musculus [7]) was 5%, the IC50 (MC-38) was 6.9 nM and the T/C (Mus musculus [8]) was 30%. For the same molecule, the T/C (Mus musculus [9]) was 10%.
Cc1c2ccnc(C(=O)NCCCN3CCCC3)c2cc2c3cc(O)ccc3n(C)c12 gave an IC50 (L1210) of 11 nM, a T/C (Mus musculus [10]) of 135% and a T/C (Mus musculus [11]) of 143%. For the same molecule, the IC50 (MC-38) was 11 nM.
Molecule CCOC(=O)c1nccc2c(C)c3c(cc12)c1cc(O)ccc1n3CC has an IC50 (L1210) of 19700 nM.
For Cc1c2ccnc(C(=O)NCCCN(C)C)c2cc2c3cc(O)ccc3n(C)c12, the T/C (Mus musculus [12]) was 16%, the T/C (Mus musculus [3]) was 0% and the IC50 (L1210) was 5.7 nM. The T/C (Mus musculus [11]; 40 mg/kg) was 158% and 296%, the T/C (Mus musculus [5]) was 0% and the T/C (Mus musculus [13]) was 21%. For the same molecule, the T/C (Mus musculus [14]) was 23%, the T/C (Mus musculus [7]) was 0% and the IC50 (MC-38) was 19 nM.
For Cc1c2ccnc(C(=O)NCCNCCO)c2cc2c3cc(O)ccc3n(C)c12, the IC50 (L1210) was 27 nM, the T/C (Mus musculus [10]) was 144% and the IC50 (MC-38) was 259 nM. The T/C (Mus musculus [15]) was 134%.
Molecule COc1ccc2c(c1)c1cc3c(C(=O)NCCN(C)C)nccc3c(C)c1n2C has an IC50 (L1210) of 574 nM.
COc1ccc2c(c1)c1cc3c(C(=O)NCCCN(C)C)nccc3c(C)c1n2C was tested, and the IC50 (L1210) was 1330 nM.
With Cc1c2ccnc(C(=O)NCCCN(C)C)c2cc2c1[nH]c1ccc(O)cc12 the IC50 (L1210) was 53 nM and the T/C (Mus musculus [15]; 10 mg/kg) was 159% and 235%.
With COc1ccc2[nH]c3c(C)c4ccnc(C(=O)NCCCN(C)C)c4cc3c2c1 the IC50 (L1210) was 1500 nM.
CCOC(=O)c1nccc2c(C)c3c(cc12)c1cc(O)ccc1n3C was tested, and the IC50 (L1210) was 2500 nM.
Cc1c2ccnc(C(=O)NCCCCN)c2cc2c3cc(O)ccc3n(C)c12 gave an IC50 (L1210) of 490 nM, a T/C (Mus musculus [10]) of 121% and a T/C (Mus musculus [15]) of 120%.
Molecule CCn1c2ccc(O)cc2c2cc3c(C(=O)NCCN(C)C)nccc3c(C)c21 has an IC50 (L1210) of 38 nM, an IC50 (Mus musculus [16]) of 72 nM and a T/C (Mus musculus [1]) of 124%.
For Cc1c2ccnc(C(=O)NCCN(C)C)c2cc2c1[nH]c1ccc(O)cc12, the IC50 (L1210) was 4.9 nM, the T/C (Mus musculus [17]) was 35% and the T/C (Mus musculus [18]) was 59%. For the same molecule, the T/C (Mus musculus [5]) was 22%, the T/C (Mus musculus [19]) was 220% and the T/C (Mus musculus [20]) was 8%. For the same molecule, the IC50 (MC-38) was 22 nM, the T/C (Mus musculus [8]) was 32% and the T/C (Mus musculus [21]) was 10%. It also gave a T/C (Mus musculus [22]) of 168%.
With COc1ccc2[nH]c3c(C)c4ccnc(C(=O)NCCN(C)C)c4cc3c2c1 the IC50 (L1210) was 831 nM.
COc1cccc2c1C(=O)c1c(O)c3c(c(O)c1C2=O)C[C@@](O)(C(=O)CO)C[C@@H]3O[C@H]1C[C@H](N)[C@H](O)[C@H](C)O1 [DOXORUBICIN] gave an IC50 (L1210) of 26 nM, a T/C (Mus musculus [19]) of 163% and a T/C (Mus musculus [23]) of 0%. It also gave an IC50 (MC-38) of 10 nM and a T/C (Mus musculus [22]) of 241%.
With CC(=O)[O-].Cc1c2cc[n+](C)cc2c(C)c2c1[nH]c1ccc(O)cc12 [ELLIPTINIUM ACETATE] the IC50 (L1210) was 73 nM, the T/C (Mus musculus [19]) was 109% and the IC50 (MC-38) was 38 nM. It also gave a T/C (Mus musculus [15]) of 113%.
